In ChEMBL document CHEMBL3396947, “Synthesis and biological evaluation of phosphoramidate prodrugs of two analogues of 2-deoxy-d-ribose-1-phosphate directed to the discovery of two carbasugars as new potential anti-HIV leads” (Bioorg Med Chem, 2015):
The source made the active and inactive calls. The rule behind the calls is not given here.

Key:
[1] = system: Human immunodeficiency virus 2; experiment: Antiviral activity against HIV2 ROD infected in human CEM cells assessed as reduction of virus-induced cytopathogenicity after 4 to 5 days by trypan blue dye exclusion method; format: functional, organism-based; details: Human immunodeficiency virus 2, ISOLATE ROD, CCRF-CEM
[2] = system: Human immunodeficiency virus 1; experiment: Antiviral activity against HIV1 3B infected in human CEM cells assessed as reduction of virus-induced cytopathogenicity after 4 to 5 days by trypan blue dye exclusion method; format: functional, organism-based; details: Human immunodeficiency virus 1, 3B, CCRF-CEM
[3] = system: Human immunodeficiency virus 2; experiment: Antiviral activity against HIV2 ROD infected in human TK-deficient CEM cells assessed as reduction of virus-induced cytopathogenicity after 4 to 5 days by trypan blue dye exclusion method; format: functional, organism-based; details: Human immunodeficiency virus 2, ISOLATE ROD, CCRF-CEM
[4] = system: CCRF-CEM; experiment: (§1) Cytotoxicity against human CEM cells after 72 hrs by coulter counter analysis; format: cell-based; details: 72 h; for CC50: human, ccrf-cem; for IC50: Homo sapiens, CCRF-CEM
How it was run: (§2)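 Tumour cells, (5–7.5) × 10⁴ per well, were grown with graded compound amounts at 37 °C in humidified CO₂. Growth time was 48 h for L1210, 72 h for CEM and 96 h for HeLa. Cells were then counted with a Coulter counter. IC50 was the concentration reducing cell proliferation by 50%.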

[5] = as §1; format: cell-based, CCRF-CEM; details: human, CEM cells (CCRF-CEM); how it was run: as §2
[6] = system: L1210; experiment: Cytotoxicity against mouse L1210 cells after 48 hrs by coulter counter analysis; format: cell-based; details: L1210, 48 h; how it was run: as §2
[7] = system: Human orthopneumovirus; experiment: Antiviral activity against Respiratory syncytial virus infected in human HeLa cells at 100 uM; format: functional, organism-based
[8] = system: Vesicular stomatitis virus; experiment: Antiviral activity against Vesicular stomatitis virus infected in human HeLa cells at 100 uM; format: functional, organism-based
[9] = system: Human respirovirus 3; experiment: Antiviral activity against Parainfluenza virus 3 infected in African green monkey Vero cells at 100 uM; format: functional, organism-based
[10] = system: Human alphaherpesvirus 1; experiment: Antiviral activity against HSV1 infected in HEL cells at 100 uM; format: functional, organism-based
[11] = system: Human immunodeficiency virus 2; experiment: Antiviral activity against HIV2 ROD infected in human MT4 cells assessed as reduction of virus-induced cytopathogenicity after 4 to 5 days by trypan blue dye exclusion method; format: functional, organism-based; details: Human immunodeficiency virus 2, ISOLATE ROD
How it was run: (§3)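 MT-4 cells (~3 × 10⁵ cells/mL) were infected with 100 CCID50/mL of HIV and cultured with compound dilutions for 4–5 days at 37 °C in humidified CO₂. Viable cells were counted by trypan blue dye exclusion. EC50 was the concentration giving 50% inhibition of the HIV-induced cytopathic effect.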

[12] = system: Mammalian orthoreovirus 1; experiment: Antiviral activity against Reovirus-1 infected in African green monkey Vero cells at 100 uM; format: functional, cell-based
[13] = system: Human immunodeficiency virus 1; experiment: Antiviral activity against HIV1 NL4.3 infected in human MT4 cells assessed as reduction of virus-induced cytopathogenicity after 4 to 5 days by trypan blue dye exclusion method; format: functional, organism-based; details: Human immunodeficiency virus 1, NL4.3, MT4; how it was run: as §3
[14] = system: Coxsackievirus; experiment: Antiviral activity against Coxsackievirus B4 infected in human HeLa cells at 100 uM; format: functional, organism-based
[15] = system: Felid alphaherpesvirus 1; experiment: Antiviral activity against Feline herpesvirus infected in CRFK cells at 100 uM; format: functional, organism-based
[16] = system: MT4; experiment: Cytotoxicity against human MT4 cells after 4 to 5 days by trypan blue dye exclusion method; format: cell-based
[17] = system: HeLa; experiment: Cytotoxicity against human HeLa cells after 96 hrs by coulter counter analysis; format: cell-based; how it was run: as §2
[18] = system: Sindbis virus; experiment: Antiviral activity against Sindbis virus infected in African green monkey Vero cells at 100 uM; format: functional, organism-based
[19] = system: Punta Toro virus; experiment: Antiviral activity against Punta Toro virus infected in African green monkey Vero cells at 100 uM; format: functional, organism-based
[20] = system: Influenza A virus; experiment: Antiviral activity against Influenza A virus H1N1 infected in MDCK cells at 100 uM; format: functional, organism-based
[21] = system: Vaccinia virus; experiment: Antiviral activity against Vaccinia virus infected in HEL cells at 100 uM; format: functional, organism-based; details: Orthopoxvirus vaccinia
[22] = system: Influenza A virus; experiment: Antiviral activity against Influenza A virus H3N2 infected in MDCK cells at 100 uM; format: functional, organism-based
[23] = biological target: Human immunodeficiency virus type 1 reverse transcriptase (Human immunodeficiency virus 1) (UniProt Q72547); experiment: Activity at HIV reverse transcriptase
[24] = system: Feline coronavirus; experiment: Antiviral activity against Feline coronavirus infected in CRFK cells at 100 uM; format: functional, organism-based
[25] = system: Human alphaherpesvirus 2; experiment: Antiviral activity against HSV2 infected in HEL cells at 100 uM; format: functional, organism-based
[26] = Prodrug activation assessed as carboxypeptidase Y (unknown origin)-mediated drug metabolism after 13 hrs by 31P-NMR analysis; format: ADME, Homo sapiens
How it was run: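 The substrate was dissolved in acetone-d6 and mixed with Trizma buffer (pH 7.6) for the carboxypeptidase Y incubation.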

C[C@H](NP(=O)(Oc1ccccc1)OC1C[C@H](CO)[C@@H](O)C1)C(=O)OC(C)(C)C (mixture of isomers)
EC50 [1]: > 250 µM | EC50 [2]: > 250 µM | EC50 [3]: 250 µM | CC50 [4]: > 250 µM

C[C@H](NP(=O)(Oc1ccccc1)OC1C[C@H](CO)[C@@H](O)C1)C(=O)OC1CCCCC1 (mixture of isomers)
EC50 [1]: > 250 µM | EC50 [2]: > 250 µM | EC50 [3]: 250 µM | CC50 [4]: > 250 µM

COC(=O)[C@H](C)NP(=O)(Oc1ccccc1)OC1C[C@H](CO)[C@@H](O)C1 (mixture of isomers)
EC50 [1]: > 250 µM | EC50 [2]: > 250 µM | EC50 [3]: 250 µM | CC50 [4]: > 250 µM

COC(=O)[C@@H](NP(=O)(Oc1ccccc1)OC1C[C@H](CO)[C@@H](O)C1)C(C)C (mixture of isomers)
EC50 [1]: > 250 µM | EC50 [2]: > 250 µM | EC50 [3]: 250 µM | CC50 [4]: > 250 µM

O=C(OCc1ccccc1)OC[C@H]1CC(O)C[C@@H]1OC(=O)OCc1ccccc1 (some centres not stated)
EC50 [1]: > 50 µM | EC50 [2]: > 50 µM | CC50 at 72 h [5]: 110 µM

OC[C@H]1[C@H](O)CC[C@@H]1O
IC50 [6]: 55 µM | Activity [7]: inactive | Activity [8]: inactive | Activity [9]: inactive | Activity [10]: inactive | EC50 [11]: 7.5 µM | Activity [12]: inactive | EC50 [13]: 6.7 µM | Activity [14]: inactive | Activity [15]: inactive | CC50 [16]: 90 µM | IC50 [17]: 175 µM | Activity [18]: inactive | Activity [19]: inactive | Activity [20]: inactive | EC50 [1]: 12 µM | Activity [21]: inactive | Activity [22]: inactive | Activity [23]: inactive | EC50 [2]: 3.8 µM | Activity [24]: inactive | Activity [25]: inactive | IC50 [4]: ≥ 250 µM | CC50 [4]: > 250 µM

CCCCCOC(=O)[C@H](C)NP(=O)(Oc1ccccc1)O[C@@H]1CC[C@H](O)[C@H]1CO (some centres not stated)
IC50 [6]: 116 µM | EC50 [11]: 145 µM | EC50 [13]: > 250 µM | CC50 [16]: > 250 µM | IC50 [17]: 166 µM | IC50 [4]: 106 µM

O=C(OCc1ccccc1)OC[C@H]1[C@H](O)CC[C@@H]1OC(=O)OCc1ccccc1
EC50 [1]: 5.4 µM | Activity [23]: inactive | EC50 [2]: 2.1 µM | CC50 at 72 h [5]: 94 µM

C[C@H](NP(=O)(Oc1cccc2ccccc12)O[C@@H]1CC[C@H](O)[C@H]1CO)C(=O)OCC(C)(C)C (some centres not stated)
IC50 [6]: 70 µM | EC50 [11]: > 50 µM | EC50 [13]: > 50 µM | CC50 [16]: 112 µM | IC50 [17]: 94 µM | IC50 [4]: 64 µM

C[C@H](NP(=O)(Oc1cccc2ccccc12)OC1C[C@H](CO)[C@@H](O)C1)C(=O)OC1CCCCC1 (mixture of isomers)
Stability [26]: Stable | EC50 [1]: > 50 µM | EC50 [2]: > 50 µM | EC50 [3]: 50 µM | CC50 [4]: > 250 µM

OC[C@H]1CC(O)C[C@@H]1O (some centres not stated)
EC50 [1]: > 250 µM | EC50 [2]: > 250 µM | CC50 [4]: > 250 µM
